Test results as given in ChEMBL document CHEMBL3808334, “Synthesis and in vitro evaluation of novel triazine analogues as anticancer agents and their interaction studies with bovine serum albumin” (Eur J Med Chem, 2016).

Experiments:
Assay type in all cases: ADME
Conditions in all cases: cattle, isolated protein; call rule not given here
Albumin [1] = target: T1, Albumin (Bos taurus, UniProt P02769); assay: Binding affinity to bovine serum albumin assessed as change in hyperchromicity in absorption spectra up to 20 uM after 5 mins by UV-visible spectroscopic analysis relative to control
T1 sequence (P02769 whole entry): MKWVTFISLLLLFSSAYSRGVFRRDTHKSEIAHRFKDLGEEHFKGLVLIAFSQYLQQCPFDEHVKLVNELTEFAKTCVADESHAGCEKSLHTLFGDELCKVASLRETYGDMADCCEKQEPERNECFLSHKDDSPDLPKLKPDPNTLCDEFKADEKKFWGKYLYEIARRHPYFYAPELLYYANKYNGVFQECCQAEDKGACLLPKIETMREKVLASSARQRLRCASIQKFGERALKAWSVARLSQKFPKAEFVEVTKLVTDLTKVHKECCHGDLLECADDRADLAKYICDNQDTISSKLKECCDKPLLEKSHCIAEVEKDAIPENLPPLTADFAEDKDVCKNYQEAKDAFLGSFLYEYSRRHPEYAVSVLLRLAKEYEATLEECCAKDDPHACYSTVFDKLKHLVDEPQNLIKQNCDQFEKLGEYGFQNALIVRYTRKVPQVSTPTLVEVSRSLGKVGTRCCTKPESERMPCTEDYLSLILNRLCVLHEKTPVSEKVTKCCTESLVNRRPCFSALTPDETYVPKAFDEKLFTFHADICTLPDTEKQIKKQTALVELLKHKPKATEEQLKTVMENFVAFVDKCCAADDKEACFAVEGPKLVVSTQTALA
Summary of the method: (§1)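 UV-visible absorption titration of 10 µM BSA in 0.1 M phosphate buffer pH 7.4 with increasing compound, 0–20 µM. Compounds diluted from DMSO stocks into buffer. Spectra recorded 200–800 nm in a 1 cm quartz cell at 300 K after 5 min equilibration. The BSA band is at 279 nm; changes are compared with BSA alone.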

Albumin [2] = target: T1, Albumin; assay: Binding affinity to bovine serum albumin up to 20 uM after 5 mins by fluorescence spectroscopic analysis
Summary of the method: (§2)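 Fluorescence titration of 10 µM BSA in 0.1 M phosphate buffer pH 7.4 with compound at 0–20 µM, diluted from DMSO stocks. Excitation 280 nm, slit 10 nm, 1 cm quartz cell, 300 K. Changes in the 350 nm Trp emission, new bands near 370–373 nm and isoemissive points are read against BSA alone.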

Albumin [3] = target: T1, Albumin; assay: Binding affinity to bovine serum albumin assessed as binding constant in absorption spectra by Benesie-Hildebrand plot analysis
Summary of the method: (§3)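 BSA, 10 µM, in 0.1 M phosphate buffer pH 7.4, titrated with compound (0–20 µM per the figure; diluted from 10⁻³ mol L⁻¹ DMSO stocks). Run at 300 K in a 1 cm quartz cell. UV spectra taken 200–800 nm after 5 min equilibration; fluorescence excited at 280 nm, emission 351 nm, slit 10 nm. K is the intercept/slope ratio of a linear fit of 1/(A₀−A) or 1/(F₀−F) vs 1/[compound].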

Albumin [4] = target: T1, Albumin; assay: Binding affinity to bovine serum albumin assessed as hyperchromicity in absorption spectra up to 20 uM after 5 mins by UV-visible spectroscopic analysis relative to control; summary of the method: as §1
Albumin [5] = target: T1, Albumin; assay: Binding affinity to bovine serum albumin assessed as red shift in emission intensity up to 20 uM by fluorescence spectroscopic analysis relative to control; summary of the method: as §2
Albumin [6] = target: T1, Albumin; assay: Binding affinity to bovine serum albumin assessed as enhancement in emission spectra up to 20 uM by fluorescence spectroscopic analysis relative to control; summary of the method: as §2
Albumin [7] = target: T1, Albumin; assay: Binding affinity to bovine serum albumin assessed as binding constant in emission spectra by Benesie-Hildebrand plot analysis; summary of the method: as §3
Albumin [8] = target: T1, Albumin; assay: Binding affinity to bovine serum albumin assessed as isoemissive point up to 20 uM by fluorescence spectroscopic analysis relative to control; summary of the method: as §2

c1csc(-c2nc(Nc3ccc(-c4nc5ccccc5[nH]4)cc3)nc(N3CCOCC3)n2)c1
Activity (Albumin [1]): Not Active
Activity (Albumin [2]): Not Active

c1ccc2[nH]c(-c3ccc(Nc4nc(NCCN5CCOCC5)nc(N5CCOCC5)n4)cc3)nc2c1
K (Albumin [3]): 8.4 ×10⁴ /M
Activity (Albumin [4]): 85.95%
Activity (Albumin [5]): 23 nm
Activity (Albumin [6]): 57.22%
K (Albumin [7]): 5.7 ×10⁴ /M
Activity (Albumin [8]): 345 nm

c1ccc2[nH]c(-c3ccc(Nc4nc(N5CCCC5)nc(N5CCOCC5)n4)cc3)nc2c1
K (Albumin [3]): 1 ×10⁵ /M
Activity (Albumin [4]): 65.29%
Activity (Albumin [5]): 22 nm
Activity (Albumin [6]): 68.99%
K (Albumin [7]): 5.4 ×10⁴ /M
Activity (Albumin [8]): 341 nm

c1ccc(CNc2nc(Nc3ccc(-c4nc5ccccc5[nH]4)cc3)nc(N3CCOCC3)n2)cc1
K (Albumin [3]): 1.2 ×10⁴ /M
Activity (Albumin [4]): 88.44%
Activity (Albumin [5]): 24 nm
Activity (Albumin [6]): 42.06%
K (Albumin [7]): 1.8 ×10⁵ /M
Activity (Albumin [8]): 352 nm

c1ccc2[nH]c(-c3ccc(Nc4nc(N5CCOCC5)nc(N5CCOCC5)n4)cc3)nc2c1
K (Albumin [3]): 7 ×10⁴ /M
Activity (Albumin [4]): 72.93%
Activity (Albumin [5]): 24 nm
Activity (Albumin [6]): 63.43%
K (Albumin [7]): 6.9 ×10⁴ /M
Activity (Albumin [8]): 350 nm

OCCNc1nc(Nc2ccc(-c3nc4ccccc4[nH]3)cc2)nc(N2CCOCC2)n1
K (Albumin [3]): 9.5 ×10⁴ /M
Activity (Albumin [4]): 90.6%
Activity (Albumin [5]): 23 nm
Activity (Albumin [6]): 71.82%
K (Albumin [7]): 8 ×10⁴ /M
Activity (Albumin [8]): 340 nm

c1coc(-c2nc(Nc3ccc(-c4nc5ccccc5[nH]4)cc3)nc(N3CCOCC3)n2)c1
Activity (Albumin [1]): Not Active
Activity (Albumin [2]): Not Active

NCCNc1nc(Nc2ccc(-c3nc4ccccc4[nH]3)cc2)nc(N2CCOCC2)n1
K (Albumin [3]): 6.3 ×10⁴ /M
Activity (Albumin [4]): 70.53%
Activity (Albumin [5]): 22 nm
Activity (Albumin [6]): 69.01%
K (Albumin [7]): 1.3 ×10⁵ /M
Activity (Albumin [8]): 347 nm

NNc1nc(Nc2ccc(-c3nc4ccccc4[nH]3)cc2)nc(N2CCOCC2)n1
Activity (Albumin [1]): Not Active
Activity (Albumin [2]): Not Active

c1ccc2[nH]c(-c3ccc(Nc4nc(NC5CCCCC5)nc(N5CCOCC5)n4)cc3)nc2c1
K (Albumin [3]): 1 ×10⁵ /M
Activity (Albumin [4]): 85.87%
Activity (Albumin [5]): 17 nm
Activity (Albumin [6]): 23.12%
K (Albumin [7]): 1.6 ×10⁵ /M
Activity (Albumin [8]): 349 nm

FC(F)(F)c1ccc(-c2nc(Nc3ccc(-c4nc5ccccc5[nH]4)cc3)nc(N3CCOCC3)n2)cc1
Activity (Albumin [1]): Not Active
Activity (Albumin [2]): Not Active

CN1CCN(c2nc(Nc3ccc(-c4nc5ccccc5[nH]4)cc3)nc(N3CCOCC3)n2)CC1
K (Albumin [3]): 8.5 ×10⁴ /M
Activity (Albumin [4]): 75.98%
Activity (Albumin [5]): 22 nm
Activity (Albumin [6]): 77.53%
K (Albumin [7]): 2.6 ×10⁴ /M
Activity (Albumin [8]): 339 nm

OCCN1CCN(c2nc(Nc3ccc(-c4nc5ccccc5[nH]4)cc3)nc(N3CCOCC3)n2)CC1
K (Albumin [3]): 1.2 ×10⁵ /M
Activity (Albumin [4]): 68.72%
Activity (Albumin [5]): 25 nm
Activity (Albumin [6]): 73.21%
K (Albumin [7]): 5.4 ×10⁴ /M
Activity (Albumin [8]): 343 nm
